# CYP2C19 activ – activators of human cytochrome P450 2C19 | P33261 | 96,000 tested, under 10 active | activation factor at 5 µM | AID 1025 | recombinant CYP2C19, luciferin-H EGE luminescence; hits give high values; 0 = fully inhibited enzyme, 1 = untreated enzyme;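 active = activation factor of at least 2 at 5 µM in the primary screen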
# Target sequence (P33261 whole entry, looked up): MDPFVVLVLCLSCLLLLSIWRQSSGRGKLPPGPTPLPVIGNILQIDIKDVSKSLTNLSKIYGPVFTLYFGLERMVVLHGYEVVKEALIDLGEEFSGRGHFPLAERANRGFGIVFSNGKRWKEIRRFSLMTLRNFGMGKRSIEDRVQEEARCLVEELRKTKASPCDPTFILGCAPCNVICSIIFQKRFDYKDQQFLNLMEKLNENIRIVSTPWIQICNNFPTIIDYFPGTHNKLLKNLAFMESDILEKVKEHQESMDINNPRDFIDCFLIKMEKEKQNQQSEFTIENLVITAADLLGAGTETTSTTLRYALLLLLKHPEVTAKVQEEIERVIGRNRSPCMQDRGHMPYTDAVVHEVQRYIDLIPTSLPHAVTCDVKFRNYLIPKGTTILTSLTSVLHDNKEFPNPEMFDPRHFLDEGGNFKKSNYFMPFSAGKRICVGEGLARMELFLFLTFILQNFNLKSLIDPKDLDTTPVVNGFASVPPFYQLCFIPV
# CYP2C9 act – activators of human CYP2C9; AID 1024; 96,000 compounds, 1.4% hits; activation factor at 5 µM; recombinant CYP2C9, luciferin-H conversion, luminescence; hits give high values; factor 1 = untreated enzyme, 0 = blocked; P11712;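 active = activation factor of 2 or more for CYP2C9 at a 5 µM dose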
# CYP2C9 inhib – blocks human cytochrome P450 2C9; P11712; CYP2C9 Supersomes, luciferin-H conversion, luminescence; inhibition, % at 5 µM; 96,000 compounds, 20% hits; AID 777;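 active = blocking of liver enzyme CYP2C9 beyond about 50% at 5 µM, limit read from the data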
# CYP2C19 inh – human CYP2C19 inhibition. 96,000 compounds, 21% hits. CYP2C19 Supersomes, luciferin-H EGE luminescence, 30 min. inhibition, % at 5 µM;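 active = CYP2C19 inhibition above a set limit at 5 µM in the primary screen, cut at about 50% in these data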
# Ecoli WT expand – growth inhibitors of E. coli BW25113 wild type | OD600 absorbance | growth inhibition, % at 100 µM | 98,000 compounds, 0.15% hits | AID 710;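 active = growth inhibition above about 50% at one test dose, limit read from the data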;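 also: growth measured after 20 h incubation at 37 °C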
# tolC growth inh – E. coli tolC mutant growth inhibition; E. coli BW25113 tolC mutant growth, OD615; 65,000 compounds, 2.2% hits; AID 573; growth inhibition, % at 10 µM (by protocol);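 active = growth inhibition at or above a cutoff equal to the mean over every tested compound plus 3 SD, cut at about 60% in these data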;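 also: growth measured after 20 h incubation at 37 °C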
#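 Material: E. coli BW25113 ΔtolC::kan, tolC deletion mutant strain. Measure: percent growth inhibition. Schedule: 37 °C, 20 h exposure. Doses: single-point testing at 10 µM. Signal: A615 absorbance measurement. Buffer or medium: kanamycin-containing LB broth (50 µg/mL).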
# Hits are given with their value; – = inactive; · = no result given. In the library only some 29% were active in any assay of this set; here they are far more common.
SMILES,CYP2C19 activ,CYP2C9 act,CYP2C9 inhib,CYP2C19 inh,Ecoli WT expand,tolC growth inh
CC1CCc2nc(NC(=O)C3CCCO3)sc2C1 (stereo not drawn),–,–,–,–,–,–
COc1ccc2c(c1)C(=NN)c1cc(OC)ccc1-2,–,–,62,–,–,·
CCOC(=O)c1sc(NC(=O)CSc2ncn(-c3ccccc3)n2)nc1C,–,–,–,–,–,–
COc1cccc(C(=O)Nc2ccc(F)c(F)c2F)c1,–,–,–,54,–,·
O=C(NCC(F)(F)F)N1CCOCC1,–,–,–,–,–,–
CCOc1ccc(C2CC(c3ccccc3C)n3ncnc3N2)cc1 (stereo not drawn),–,–,–,64,–,–
CC(OC(=O)c1ccccc1NCc1ccco1)C(=O)Nc1ncc(Cl)cc1Cl (stereo not drawn),–,–,81,66,–,61
CC(c1ccco1)N(C(=O)C12CC3CC(CC(C)(C3)C1)C2)c1ccccn1 (stereo not drawn),–,–,–,–,–,·
COc1cccc(NC(=O)CC2(CC(=O)O)CCCC2)c1,–,–,–,–,–,–
CN(C)/C=N/c1c(C(=O)NCc2ccccc2)nnn1Cc1ccccc1,–,–,–,–,–,–
O=C1Nc2ccc(NS(=O)(=O)c3cccs3)c3cccc1c23,–,–,89,89,–,–
Cc1ccc(C)c(SCc2noc(C(=O)NCC3CCCO3)c2C(=O)O)c1 (stereo not drawn),–,–,–,–,–,·
COc1cc2c3c(c1)C1(C(=O)N3C(C)(C)C=C2C)C(C#N)=C(N)Oc2cc(O)ccc21 (stereo not drawn),–,–,89,51,–,65
c1ccc(NC2=Nc3ccccc3CS2)cc1,–,–,–,–,–,–
O=C(Cn1cc2c(n1)CCCC2)NCCc1ccccc1,·,·,·,·,–,–
CN1CCCC(OC(=O)COc2ccccc2)C1 (stereo not drawn),–,–,–,–,–,–
Cc1ccc(S(=O)(=O)N2CCN(C(=O)c3cc4c(C)nn(-c5ccccc5C)c4s3)CC2)cc1,–,–,63,–,–,·
Cc1cc(C(=O)CSc2nnc(-c3ccccc3)o2)c(C)n1CC1COc2ccccc2O1 (stereo not drawn),–,–,–,88,–,·
Clc1ccc(Cc2ccc(Cl)nn2)c(Cl)c1,–,–,–,73.0,–,·
c1ccc(-c2nnc3sc(Cc4cccs4)nn23)cc1,·,·,·,·,–,–
CCOc1ccc(C2C(C(=O)c3ccco3)=C(O)C(=O)N2Cc2cccnc2)cc1 (stereo not drawn),–,–,–,–,–,–
COc1ccc(C2C3=C(CCCC3=O)Nc3nc4ccccc4n32)c(OC)c1OC (stereo not drawn),·,·,·,·,·,–
COc1cccc(OCCSc2nnc3sc4ccccc4n23)c1,–,–,–,50,–,–
CCOc1cccc(N2C(=O)CC(NCc3ccc(S(N)(=O)=O)cc3)C2=O)c1 (stereo not drawn),–,–,–,–,–,–
Cc1nc(N2CCCC2)c2nnn(Cc3ccccc3Cl)c2n1,–,–,–,91,–,–
SMILES,CYP2C19 activ,CYP2C9 act,CYP2C9 inhib,CYP2C19 inh,Ecoli WT expand,tolC growth inh
C/C=C/COC(=O)c1[nH]c2c(c1C)C(=O)CC(c1ccco1)C2 (stereo not drawn),–,–,–,–,–,–
O=C(Nc1cccc(C(F)(F)F)c1)c1ccco1,–,–,–,–,–,–
CCCN1C(=O)C(O)(CC(=O)c2cccc(OC)c2)c2ccccc21 (stereo not drawn),–,–,–,87.1,–,–
O=S1(=O)C=C(Sc2nc3ccccc3s2)c2ccccc21,–,–,–,–,–,–
CCOc1ccc(OCC)c(NC(=O)C2CCN(S(=O)(=O)c3cccnc3)CC2)c1,–,–,–,55,–,·
COC(=O)c1ccc(COc2cc(O)c3c(c2)OC(C)(C)CC3=O)cc1,–,–,–,51,–,–
O=C(NCc1ccccc1)N1CCn2c(nc3ccccc32)C1,·,·,·,·,·,–
NS(=O)(=O)c1ccc(CCNC(=O)[C@@H]2CCCN2S(=O)(=O)c2ccccc2F)cc1,–,–,61,–,–,·
O=C1c2ccccc2NC(c2ccc3c(c2)OCCO3)N1c1ccc2c(c1)OCCO2 (stereo not drawn),–,–,94,79,–,–
Cc1ccc(OCCCN2CCCC2)c(C)c1,–,–,–,–,–,·
COc1ccc(OC)c(-c2cc(C(=O)N3CCCc4ccccc43)no2)c1,–,–,–,–,–,65
Clc1cccc(Cl)c1CSc1nnc(-c2sccc2-n2cccc2)o1,–,–,–,–,–,·
COc1ccc(C(c2nnnn2Cc2cccs2)N2CCN(c3ccccc3F)CC2)cc1OC (stereo not drawn),–,–,–,–,–,–
CC(C)Cc1nc(SCC(=O)Nc2ccc(S(N)(=O)=O)cc2)n[nH]1,–,–,–,–,–,·
CCOC(=O)c1ccc2nc(C)c3c(c2c1)OC(C)C3 (stereo not drawn),–,–,–,–,–,–
CC12COC3(C(=O)N4CCN(c5ccccn5)CC4)CC1CCC32C (stereo not drawn),·,·,·,·,·,–
CSc1ccc(-c2nnn(CC(=O)NCc3ccccc3)n2)cc1,–,–,–,–,–,–
Cc1ccc(C(=O)O)cc1S(=O)(=O)N1CCCC1,–,–,–,–,–,·
O=C(CC12CC3CC(C1)CC(CC(=O)N1CCCC1)(C3)C2)N1CCCC1,–,–,–,–,–,–
O=C(CCCC(=O)N1CCCc2ccccc21)N1CCCc2ccccc21,–,–,–,95,–,–
CCOC(=O)Cc1c(C)nc2c(-c3ccc(OC)cc3)c(C)nn2c1C,–,–,–,–,–,·
CC1=NN(S(=O)(=O)c2ccc(F)cc2)C(=O)c2ccccc2O1,–,–,–,–,–,·
O=C(NCc1cccnc1)c1ccc(COc2cccc3ccccc23)o1,–,–,–,53,–,·
Cc1cc(NC(=O)CSc2ccc3ccccc3c2)no1,–,–,79,50,–,·
CC(O)C(NS(=O)(=O)c1ccc(Cl)cc1)C(=O)OCc1nnc(-c2ccccc2)o1 (stereo not drawn),–,–,–,–,–,·
SMILES,CYP2C19 activ,CYP2C9 act,CYP2C9 inhib,CYP2C19 inh,Ecoli WT expand,tolC growth inh
COc1cccc(C(=O)Nc2cc(=O)n(C)c(=O)n2C)c1,·,·,·,·,·,–
CCc1noc2c1/C(=N\O)CC(c1ccccc1)C2 (stereo not drawn),–,–,72.5,75.8,–,–
C=CCn1c(SCc2ccc(F)cc2)nc2c1c(=O)[nH]c(=O)n2C,–,–,–,58,–,–
COc1ccc(CC(=O)Nc2cccc(C(=O)O)c2C)cc1,–,–,–,–,–,–
Cc1ccc(-c2csc(N3CCC(NS(=O)(=O)c4ccc5c(c4)OCCO5)CC3)n2)cc1,–,–,63,–,–,–
CCOc1ccc(N(CC(=O)NC(C)CC)S(=O)(=O)c2c(C)noc2C)cc1 (stereo not drawn),–,–,–,63.9,–,–
c1ccc(N2CCN(c3ccccc3)C2c2cccs2)cc1,–,–,–,52,–,–

# Screening data (PubChem)
